Reference: ChEMBL document CHEMBL3232844, “Synthesis and structure activity relationships of schweinfurthin indoles” (2014)

Assays:
Type in all cases: functional
[1] = tested on: T47D; experiment: Cytotoxicity against human T47D cells
Outline: (§1)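 Cell line run as part of the 60-cell-line screening panel; growth inhibition was reported as a GI50 for each line.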

[2] = tested on: LOX IMVI; experiment: Cytotoxicity against human LOXIMVI cells
Outline: (§2)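 Tested in a 60-cell-line human tumor panel screen; the read-out is growth inhibition, reported as GI50 for each cell line.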

[3] = Cytotoxicity against human HCT15 cells; outline: as §2
[4] = Cytotoxicity against human OVCAR4 cells; outline: as §2
[5] = tested on: HOP-62; experiment: Cytotoxicity against human HOP62 cells; outline: as §2
[6] = tested on: KM12; experiment: Cytotoxicity against human KM12 cells; outline: as §2
[7] = tested on: SK-MEL-5; experiment: Cytotoxicity against human SK-MEL-5 cells; outline: as §2
[8] = tested on: SF-268; experiment: Cytotoxicity against human SF268 cells; outline: as §2
[9] = tested on: NCI-H23; experiment: Cytotoxicity against human NCI-H23 cells; outline: as §2
[10] = tested on: SNB-19; experiment: Cytotoxicity against human SNB19 cells; outline: as §2
[11] = tested on: COLO 205; experiment: Cytotoxicity against human COLO205 cells; outline: as §2
[12] = Cytotoxicity against human OVCAR8 cells; outline: as §2
[13] = tested on: MOLT-4; experiment: Cytotoxicity against human MOLT4 cells; outline: as §2
[14] = tested on: MDA-MB-231; experiment: Cytotoxicity against human MDA-MB-231 cells; outline: as §2
[15] = tested on: CAKI-1; experiment: Cytotoxicity against human Caki1 cells; outline: as §2
[16] = tested on: BT-549; experiment: Cytotoxicity against human BT549 cells; outline: as §2
[17] = tested on: DU-145; experiment: Cytotoxicity against human DU145 cells; outline: as §2
[18] = tested on: SK-OV-3; experiment: Cytotoxicity against human SKOV3 cells; outline: as §2
[19] = tested on: SNB-75; experiment: Cytotoxicity against human SNB75 cells; outline: as §1
[20] = tested on: K562; experiment: Cytotoxicity against human K562 cells; outline: as §2
[21] = tested on: HCT-116; experiment: Cytotoxicity against human HCT116 cells; outline: as §2
[22] = tested on: CCRF-CEM; experiment: Cytotoxicity against human CCRF-CEM cells
[23] = tested on: HL-60(TB); experiment: Cytotoxicity against human HL-60(TB) cells
Outline: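 Tested within the NCI 60-cell-line screen, with GI50 as the read-out. Values are the average of two independent experiments. The lowest concentration tested was 10 nM.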

[24] = Cytotoxicity against human NCI-ADR-RES cells; outline: as §2
[25] = tested on: NCI-H226; experiment: Cytotoxicity against human NCI-H226 cells; outline: as §2
[26] = tested on: SF-539; experiment: Cytotoxicity against human SF539 cells; outline: as §2
[27] = tested on: A498; experiment: Cytotoxicity against human A498 cells; outline: as §2
[28] = tested on: M14; experiment: Cytotoxicity against human M14 cells; outline: as §2
[29] = tested on: IGROV-1; experiment: Cytotoxicity against human IGROV1 cells; outline: as §2
[30] = tested on: SK-MEL-2; experiment: Cytotoxicity against human SK-MEL-2 cells; outline: as §2
[31] = Cytotoxicity against human UACC62 cells; outline: as §1
[32] = tested on: MCF7; experiment: Cytotoxicity against human MCF7 cells; outline: as §2
[33] = tested on: NCI-H322M; experiment: Cytotoxicity against human NCI-H322M cells; outline: as §2
[34] = tested on: ACHN; experiment: Cytotoxicity against human ACHN cells; outline: as §2
[35] = tested on: MDA-MB-435; experiment: Cytotoxicity against human MDA-MB-435 cells; outline: as §2
[36] = tested on: A549; experiment: Cytotoxicity against human A549 cells; outline: as §2
[37] = Cytotoxicity against human OVCAR5 cells; outline: as §2
[38] = tested on: 786-0; experiment: Cytotoxicity against human 786-0 cells; outline: as §2
[39] = tested on: NCI-H460; experiment: Cytotoxicity against human NCI-H460 cells; outline: as §2
[40] = Cytotoxicity against human UO31 cells; outline: as §1
[41] = tested on: MDA-MB-468; experiment: Cytotoxicity against human MDA-MB-468 cells; outline: as §2
[42] = tested on: HCC 2998; experiment: Cytotoxicity against human HCC2998 cells; outline: as §2
[43] = tested on: PC-3; experiment: Cytotoxicity against human PC3 cells; outline: as §2
[44] = read-out: pLC50 (the source's name) (converted)

COc1cc(/C=C/c2cc(O)c3cc[nH]c3c2)cc2c1O[C@]1(C)CC[C@@H](O)C(C)(C)[C@H]1C2
GI50 [1]: 5.01 µM | CC50 [1, 44]: 83.2 µM | TGI ([1]; read-out: pTGI (converted)): 22.4 µM | GI50 [2]: 0.363 µM | CC50 [2, 44]: 4.57 µM | TGI ([2]; read-out: pTGI (converted)): 1.32 µM | GI50 ([3]; HCT-15): 0.324 µM | CC50 ([3]; HCT-15, read-out: pLC50 (the source's name) (converted)): > 100 µM | TGI ([3]; HCT-15, read-out: pTGI (converted)): 33.9 µM | GI50 ([4]; OVCAR-4): 3.31 µM | CC50 ([4]; OVCAR-4, read-out: pLC50 (the source's name) (converted)): > 100 µM | TGI ([4]; OVCAR-4, read-out: pTGI (converted)): 34.7 µM | GI50 [5]: 1.91 µM | CC50 [5, 44]: > 100 µM | TGI ([5]; read-out: pTGI (converted)): 8.13 µM | GI50 [6]: 0.457 µM | CC50 [6, 44]: 9.55 µM | TGI ([6]; read-out: pTGI (converted)): 1.86 µM | GI50 [7]: 0.195 µM | CC50 [7, 44]: 1.12 µM | TGI ([7]; read-out: pTGI (converted)): 0.457 µM | GI50 [8]: 0.794 µM | CC50 [8, 44]: > 100 µM | TGI ([8]; read-out: pTGI (converted)): 34.7 µM | GI50 [9]: 1.7 µM | CC50 [9, 44]: 61.7 µM | TGI ([9]; read-out: pTGI (converted)): 8.13 µM | GI50 [10]: 1.32 µM | CC50 [10, 44]: > 100 µM | TGI ([10]; read-out: pTGI (converted)): 18.2 µM | GI50 [11]: 1.26 µM | CC50 [11, 44]: 11.5 µM | TGI ([11]; read-out: pTGI (converted)): 3.39 µM | GI50 ([12]; OVCAR-8): 1.2 µM | CC50 ([12]; OVCAR-8, read-out: pLC50 (the source's name) (converted)): > 100 µM | TGI ([12]; OVCAR-8, read-out: pTGI (converted)): 30.9 µM | GI50 [13]: 0.309 µM | CC50 [13, 44]: 75.9 µM | TGI ([13]; read-out: pTGI (converted)): 1.78 µM | GI50 [14]: 1.82 µM | LC50 [14]: > 100 µM | TGI ([14]; read-out: pTGI (converted)): 20.9 µM | GI50 [15]: 0.741 µM | LC50 [15]: 20.9 µM | TGI ([15]; read-out: pTGI (converted)): 2.29 µM | GI50 [16]: 0.178 µM | CC50 [16, 44]: 95.5 µM | TGI ([16]; read-out: pTGI (converted)): 4.57 µM | GI50 [17]: 1.15 µM | LC50 (50% lethal concentration) [17]: 25.1 µM | TGI ([17]; read-out: pTGI (converted)): 6.76 µM | GI50 [18]: 1.51 µM | LC50 [18]: > 100 µM | TGI ([18]; read-out: pTGI (converted)): 10 µM | GI50 [19]: 0.269 µM | CC50 [19, 44]: > 100 µM | TGI ([19]; read-out: pTGI (converted)): 4.57 µM | GI50 [20]: 0.708 µM | CC50 [20, 44]: > 100 µM | TGI ([20]; read-out: pTGI (converted)): 20.4 µM | GI50 [21]: 0.912 µM | CC50 [21, 44]: 6.03 µM | TGI ([21]; read-out: pTGI (converted)): 2.45 µM | GI50 [22]: 0.525 µM | CC50 [22, 44]: > 100 µM | TGI ([22]; read-out: pTGI (converted)): 36.3 µM | GI50 [23]: 0.513 µM | CC50 [23, 44]: > 100 µM | TGI ([23]; read-out: pTGI (converted)): 8.71 µM | GI50 [24]: 2.57 µM | CC50 [24, 44]: > 100 µM | TGI ([24]; read-out: pTGI (converted)): 33.9 µM | GI50 [25]: 12 µM | CC50 [25, 44]: 70.8 µM | TGI ([25]; read-out: pTGI (converted)): 28.8 µM | GI50 [26]: 0.257 µM | TGI ([26]; read-out: pTGI (converted)): 1.23 µM | GI50 [27]: 1.55 µM | CC50 [27, 44]: 56.2 µM | TGI ([27]; read-out: pTGI (converted)): 8.91 µM | GI50 [28]: 0.676 µM | CC50 [28, 44]: 6.17 µM | TGI ([28]; read-out: pTGI (converted)): 2.19 µM | GI50 [29]: 2.29 µM | CC50 [29, 44]: 60.3 µM | TGI ([29]; read-out: pTGI (converted)): 10.2 µM | GI50 [30]: 1.12 µM | CC50 [30, 44]: 31.6 µM | TGI ([30]; read-out: pTGI (converted)): 7.24 µM | GI50 ([31]; UACC-62): 2.19 µM | CC50 ([31]; UACC-62, read-out: pLC50 (the source's name) (converted)): 43.7 µM | TGI ([31]; UACC-62, read-out: pTGI (converted)): 7.24 µM | GI50 [32]: 1.29 µM | LC50 [32]: 51.3 µM | TGI ([32]; read-out: pTGI (converted)): 20.4 µM | GI50 [33]: 3.47 µM | CC50 [33, 44]: > 100 µM | TGI ([33]; read-out: pTGI (converted)): 25.1 µM | GI50 [34]: 1.1 µM | LC50 (concentration killing 50% of cells) [34]: > 100 µM | TGI ([34]; read-out: pTGI (converted)): 14.1 µM | GI50 [35]: 0.933 µM | CC50 [35, 44]: 85.1 µM | TGI ([35]; read-out: pTGI (converted)): 11.2 µM | GI50 [36]: 1.48 µM | TGI ([36]; read-out: pTGI (converted)): 3.72 µM | GI50 ([37]; OVCAR-5): 7.41 µM | CC50 ([37]; OVCAR-5, read-out: pLC50 (the source's name) (converted)): > 100 µM | TGI ([37]; OVCAR-5, read-out: pTGI (converted)): 41.7 µM | GI50 [38]: 0.372 µM | LC50 (concentration killing 50% of cells) [38]: 6.31 µM | TGI ([38]; read-out: pTGI (converted)): 1.82 µM | GI50 [39]: 0.871 µM | CC50 [39, 44]: 5.37 µM | TGI ([39]; read-out: pTGI (converted)): 2.29 µM | GI50 ([40]; UO-31): 0.479 µM | LC50 ([40]; UO-31): > 100 µM | TGI ([40]; UO-31, read-out: pTGI (converted)): 2.04 µM | GI50 [41]: 2.45 µM | LC50 [41]: > 100 µM | TGI ([41]; read-out: pTGI (converted)): 7.59 µM | GI50 [42]: 2.88 µM | CC50 [42, 44]: 55 µM | TGI ([42]; read-out: pTGI (converted)): 14.5 µM | GI50 [43]: 0.631 µM | LC50 [43]: > 100 µM | TGI ([43]; read-out: pTGI (converted)): 38 µM
